Test results from ChEMBL document CHEMBL1772948, “Chemistry and biology of macrolide antiparasitic agents” (J Med Chem, 2011).
Values after ≈ are worked out from the molar mass of the structure shown.

Columns and labels:
Bacillus subtilis = test: Antibacterial activity against Bacillus subtilis; format: functional
Toxoplasma gondii [1] = test: Antiparasitic activity against Toxoplasma gondii 2F-1 expressing yellow fluorescent protein infected in HFF after 4 days; format: functional, organism-based; details: 2F-1, 96 h
HFF = test: Cytotoxicity against HFF after 48 hrs by MTS assay; format: cell-based; details: human
Procedure, shortened: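 Low-passage HFF seeded in 96-well plates and incubated 24h at 37 °C, then exposed to varying macrolide concentrations for 2 days; medium replaced with fresh medium plus MTS, 4h at 37 °C, absorbance 490 nm; CC50 = dose reducing viability by 50%.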

Toxoplasma gondii [2] = test: Antiparasitic activity against yellow fluorescent protein expressing Toxoplasma gondii 2F-1 treated 6 hrs after infection for 42 hrs followed by reinoculated into fresh HFF monolayers measured after 48 hrs; format: functional, organism-based
Procedure, shortened: (§1)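 Two-cycle protocol in HFF at 37 °C, 5% CO2, DMEM with 10% FBS. "0h": compound added with parasites, 48 h. "6h": parasites pre-incubated 6 h, uninvaded parasites removed, fresh medium with compound added, 42 h. Released tachyzoites were then harvested, purified and inoculated into fresh HFF without compound for the 2nd cycle. At least triplicate.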

Toxoplasma gondii [3] = test: Antiparasitic activity against yellow fluorescent protein expressing Toxoplasma gondii 2F-1 infected in HFF treated immediately after infection measured after 48 hrs; format: functional, organism-based; details: 2F-1, 48 h
Toxoplasma gondii [4] = test: Antiparasitic activity against yellow fluorescent protein expressing Toxoplasma gondii 2F-1 infected in HFF treated 6 hrs after infection measured after 48 hrs; format: functional, organism-based
Toxoplasma gondii [5] = test: Antiparasitic activity against yellow fluorescent protein expressing Toxoplasma gondii 2F-1 treated immediately after infection for 48 hrs followed by reinoculated into fresh HFF monolayers measured after 48 hrs; format: functional, organism-based; details: 2F-1, 48 h; procedure, shortened: as §1

| Structure (SMILES) | MIC (Bacillus subtilis) | IC50 (Toxoplasma gondii [1]) | CC50 (HFF) | IC50 (Toxoplasma gondii [2]) | IC50 (Toxoplasma gondii [3]) | IC50 (Toxoplasma gondii [4]) | IC50 (Toxoplasma gondii [5]) |
| --- | --- | --- | --- | --- | --- | --- | --- |
| CCCN1C[C@H](C)C[C@@](C)(OC)[C@H](O[C@@H]2O[C@H](C)C[C@H](N(C)C)[C@H]2O)[C@@H](C)[C@H](O[C@H]2C[C@@](C)(OC)[C@@H](O)[C@H](C)O2)[C@@H](C)C(=O)O[C@H](CC)[C@@](C)(O)[C@H](O)[C@H]1C | 1.2 µM (≈ 0.949 µg/mL) | 20 µM | 106 µM |  |  |  |  |
| C=CCN1C[C@H](C)C[C@@](C)(OC)[C@H](O[C@@H]2O[C@H](C)C[C@H](N(C)C)[C@H]2O)[C@@H](C)[C@H](O[C@H]2C[C@@](C)(OC)[C@@H](O)[C@H](C)O2)[C@@H](C)C(=O)O[C@H](CC)[C@@](C)(O)[C@H](O)[C@H]1C | 0.8 µM (≈ 0.631 µg/mL) | 13 µM | 84 µM |  |  |  |  |
| CC[C@H]1OC(=O)[C@H](C)[C@@H](O[C@H]2C[C@@](C)(OC)[C@@H](O)[C@H](C)O2)[C@H](C)[C@@H](O[C@@H]2O[C@H](C)C[C@H](N(C)C)[C@H]2O)[C@](C)(O)C[C@@H](C)/C(=N\OCc2ccccc2)[C@H](C)[C@@H](O)[C@]1(C)O | 0.04 µM (≈ 0.0336 µg/mL) | 1.4 µM | 3 µM |  |  |  |  |
| CC[C@H]1OC(=O)[C@H](C)[C@@H](O[C@H]2C[C@@](C)(OC)[C@@H](O)[C@H](C)O2)[C@H](C)[C@@H](O[C@@H]2O[C@H](C)C[C@H](N(C)C)[C@H]2O)[C@](C)(OC)C[C@@H](C)CN(C)[C@H](C)[C@@H](O)[C@]1(C)O | 5 µM (≈ 3.82 µg/mL) | 89 µM | 454 µM |  |  |  |  |
| C=CCO[C@]1(C)C[C@@H](C)CN(CC=C)[C@H](C)[C@@H](O)[C@](C)(O)[C@@H](CC)OC(=O)[C@H](C)[C@@H](O[C@H]2C[C@@](C)(OC)[C@@H](O)[C@H](C)O2)[C@H](C)[C@H]1O[C@@H]1O[C@H](C)C[C@H](N(C)C)[C@H]1O | 5 µM (≈ 4.08 µg/mL) | 12 µM | 38 µM |  |  |  |  |
| CCCO/N=C1\[C@H](C)C[C@@](C)(O)[C@H](O[C@@H]2O[C@H](C)C[C@H](N(C)C)[C@H]2O)[C@@H](C)[C@H](O[C@H]2C[C@@](C)(OC)[C@@H](O)[C@H](C)O2)[C@@H](C)C(=O)O[C@H](CC)[C@@](C)(O)[C@H](O)[C@H]1C | 0.04 µM (≈ 0.0316 µg/mL) | 1.6 µM | 7 µM |  |  |  |  |
| CCNC(=O)N1C[C@H](C)C[C@@](C)(O)[C@H](O[C@@H]2O[C@H](C)C[C@H](N(C)C)[C@H]2O)[C@@H](C)[C@H](O[C@H]2C[C@@](C)(OC)[C@@H](O)[C@H](C)O2)[C@@H](C)C(=O)O[C@H](CC)[C@@](C)(O)[C@H](O)[C@H]1C | 10 µM (≈ 8.06 µg/mL) | 85 µM | 480 µM |  |  |  |  |
| C=CCO/N=C1\[C@H](C)C[C@@](C)(O)[C@H](O[C@@H]2O[C@H](C)C[C@H](N(C)C)[C@H]2O)[C@@H](C)[C@H](O[C@H]2C[C@@](C)(OC)[C@@H](O)[C@H](C)O2)[C@@H](C)C(=O)O[C@H](CC)[C@@](C)(O)[C@H](O)[C@H]1C | 0.04 µM (≈ 0.0316 µg/mL) | 2.7 µM | 16 µM |  |  |  |  |
| CCCN1C[C@H](C)C[C@@](C)(O)[C@H](O[C@@H]2O[C@H](C)C[C@H](N(C)C)[C@H]2O)[C@@H](C)[C@H](O[C@H]2C[C@@](C)(OC)[C@@H](O)[C@H](C)O2)[C@@H](C)C(=O)O[C@H](CC)[C@@](C)(O)[C@H](O)[C@H]1C | 0.6 µM (≈ 0.466 µg/mL) | 16 µM | 139 µM |  |  |  |  |
| C=CCN1C[C@H](C)C[C@@](C)(O)[C@H](O[C@@H]2O[C@H](C)C[C@H](N(C)C)[C@H]2O)[C@@H](C)[C@H](O[C@H]2C[C@@](C)(OC)[C@@H](O)[C@H](C)O2)[C@@H](C)C(=O)O[C@H](CC)[C@@](C)(O)[C@H](O)[C@H]1C | 0.3 µM (≈ 0.233 µg/mL) | 13 µM | 103 µM |  |  |  |  |
| C=CCO[C@]1(C)C[C@@H](C)CN(Cc2ccccc2)[C@H](C)[C@@H](O)[C@](C)(O)[C@@H](CC)OC(=O)[C@H](C)[C@@H](O[C@H]2C[C@@](C)(OC)[C@@H](O)[C@H](C)O2)[C@H](C)[C@H]1O[C@@H]1O[C@H](C)C[C@H](N(C)C)[C@H]1O | 6 µM (≈ 5.19 µg/mL) | 5 µM | 14 µM | > 10 µM | 7 µM | > 10 µM | 10 µM |
| C=CCO[C@]1(C)C[C@@H](C)CN(C(=O)NCc2ccccc2)[C@H](C)[C@@H](O)[C@](C)(O)[C@@H](CC)OC(=O)[C@H](C)[C@@H](O[C@H]2C[C@@](C)(OC)[C@@H](O)[C@H](C)O2)[C@H](C)[C@H]1O[C@@H]1O[C@H](C)C[C@H](N(C)C)[C@H]1O | 1.5 µM (≈ 1.36 µg/mL) | 6 µM | 28 µM |  |  |  |  |
| C=CCO[C@]1(C)C[C@@H](C)CN(CCC)[C@H](C)[C@@H](O)[C@](C)(O)[C@@H](CC)OC(=O)[C@H](C)[C@@H](O[C@H]2C[C@@](C)(OC)[C@@H](O)[C@H](C)O2)[C@H](C)[C@H]1O[C@@H]1O[C@H](C)C[C@H](N(C)C)[C@H]1O | 10 µM (≈ 8.17 µg/mL) | 15 µM | 42 µM |  |  |  |  |
| CC[C@H]1OC(=O)[C@H](C)[C@@H](O[C@H]2C[C@@](C)(OC)[C@@H](O)[C@H](C)O2)[C@H](C)[C@@H](O[C@@H]2O[C@H](C)C[C@H](N(C)C)[C@H]2O)[C@](C)(OC)C[C@@H](C)CN[C@H](C)[C@@H](O)[C@]1(C)O | 2.5 µM (≈ 1.87 µg/mL) | 106 µM | 460 µM |  |  |  |  |
| CC[C@H]1OC(=O)[C@H](C)[C@@H](O[C@H]2C[C@@](C)(OC)[C@@H](O)[C@H](C)O2)[C@H](C)[C@@H](O[C@@H]2O[C@H](C)C[C@H](N(C)C)[C@H]2O)[C@](C)(O)C[C@@H](C)C(=O)[C@H](C)[C@@H](O)[C@]1(C)O [ERYTHROMYCIN] | 0.04 µM (≈ 0.0294 µg/mL) | 93 µM | 475 µM |  |  |  |  |
| CC[C@H]1OC(=O)[C@H](C)[C@@H](O[C@H]2C[C@@](C)(OC)[C@@H](O)[C@H](C)O2)[C@H](C)[C@@H](O[C@@H]2O[C@H](C)C[C@H](N(C)C)[C@H]2O)[C@](C)(OC)C[C@@H](C)C(=O)[C@H](C)[C@@H](O)[C@]1(C)O [CLARITHROMYCIN] | 0.04 µM (≈ 0.0299 µg/mL) | 31 µM | 260 µM |  |  |  |  |
| CC[C@H]1OC(=O)[C@H](C)[C@@H](O[C@H]2C[C@@](C)(OC)[C@@H](O)[C@H](C)O2)[C@H](C)[C@@H](O[C@@H]2O[C@H](C)C[C@H](N(C)C)[C@H]2O)[C@](C)(O)C[C@@H](C)/C(=N\OC)[C@H](C)[C@@H](O)[C@]1(C)O | 0.04 µM (≈ 0.0305 µg/mL) | 14 µM | 22 µM |  |  |  |  |
| CC[C@H]1OC(=O)[C@H](C)[C@@H](O[C@H]2C[C@@](C)(OC)[C@@H](O)[C@H](C)O2)[C@H](C)[C@@H](O[C@@H]2O[C@H](C)C[C@H](N(C)C)[C@H]2O)[C@](C)(O)C[C@@H](C)CN[C@H](C)[C@@H](O)[C@]1(C)O | 1.2 µM (≈ 0.882 µg/mL) | 65 µM | 386 µM |  |  |  |  |
| C=CCO[C@]1(C)C[C@@H](C)CN(C(=O)NCC)[C@H](C)[C@@H](O)[C@](C)(O)[C@@H](CC)OC(=O)[C@H](C)[C@@H](O[C@H]2C[C@@](C)(OC)[C@@H](O)[C@H](C)O2)[C@H](C)[C@H]1O[C@@H]1O[C@H](C)C[C@H](N(C)C)[C@H]1O | 5 µM (≈ 4.23 µg/mL) | 33 µM | 90 µM |  |  |  |  |
| CC[C@H]1OC(=O)[C@H](C)[C@@H](O[C@H]2C[C@@](C)(OC)[C@@H](O)[C@H](C)O2)[C@H](C)[C@@H](O[C@@H]2O[C@H](C)C[C@H](N(C)C)[C@H]2O)[C@](C)(OC)C[C@@H](C)CN(C(=O)NCc2ccccc2)[C@H](C)[C@@H](O)[C@]1(C)O | 1.5 µM (≈ 1.32 µg/mL) | 16 µM | 62 µM |  |  |  |  |
| CC[C@H]1OC(=O)[C@H](C)[C@@H](O[C@H]2C[C@@](C)(OC)[C@@H](O)[C@H](C)O2)[C@H](C)[C@@H](O[C@@H]2O[C@H](C)C[C@H](N(C)C)[C@H]2O)[C@](C)(O)C[C@@H](C)CN(C(=O)NCc2ccccc2)[C@H](C)[C@@H](O)[C@]1(C)O | 1.2 µM (≈ 1.04 µg/mL) | 12 µM | 222 µM |  |  |  |  |
| CC[C@H]1OC(=O)[C@H](C)[C@@H](O[C@H]2C[C@@](C)(OC)[C@@H](O)[C@H](C)O2)[C@H](C)[C@@H](O[C@@H]2O[C@H](C)C[C@H](N(C)C)[C@H]2O)[C@](C)(OC)C[C@@H](C)CN(Cc2ccccc2)[C@H](C)[C@@H](O)[C@]1(C)O | 0.3 µM (≈ 0.252 µg/mL) | 2 µM | 13 µM | 4 µM | 7 µM | 10 µM | 5 µM |
| CCNC(=O)N1C[C@H](C)C[C@@](C)(OC)[C@H](O[C@@H]2O[C@H](C)C[C@H](N(C)C)[C@H]2O)[C@@H](C)[C@H](O[C@H]2C[C@@](C)(OC)[C@@H](O)[C@H](C)O2)[C@@H](C)C(=O)O[C@H](CC)[C@@](C)(O)[C@H](O)[C@H]1C | 10 µM (≈ 8.2 µg/mL) | 59 µM | 409 µM |  |  |  |  |
